According to PMC2099187 (The Journal of Cell Biology, 2007):
Where “and” joins values, the source holds several entries; their conditions need not be identical. Equal values may be shown once.

Columns and labels:
HEK-CLR-RAMP1 cells [1] = experiment: Endocytosis and degradation of internalized 125I-His8-CGRP; format: cell-based, human; conditions: 30 min after internalization; SM-19712 10 μM, bafilomycin A1 0.15 or 1 μM
A549 cells = experiment: Resensitization of ATII-induced Ca2+ signaling; format: cell-based, human; conditions: ATII 1 μM 1 h, 1 h recovery; SM-19712 10 μM; endogenous AT1AR and ECE-1
In short: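 A549 cells (native AT1AR, ECE-1) were loaded with Fura-2AM for [Ca2+]i at 37°C. They were preincubated with ATII 1 μM or vehicle (1 h, 37°C), washed, recovered 1 h, then rechallenged with ATII 1 μM. SM-19712 10 μM or DMSO was preincubated 20–60 min and kept throughout. Response was expressed as % of vehicle-treated cells.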

SK-N-MC cells = experiment: CGRP-induced Ca2+ signaling, desensitization and resensitization; format: cell-based, human; conditions: SM-19712 10 μM
In short: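 SK-N-MC cells (endogenous CLR/RAMP1) were loaded with Fura-2AM for [Ca2+]i at 37°C. Single challenge used CGRP 100 nM. Desensitization: CGRP 100 nM or vehicle (1 h, 37°C), wash, CGRP-free recovery (4 h for resensitization), then CGRP 100 nM rechallenge. SM-19712 10 μM or DMSO was preincubated 20–60 min and kept throughout. Response was expressed as % of vehicle-treated cells.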

HEK-B2R-V2RCT cells = experiment: B2R-V2RCT recycling and colocalization with β-arrestin2-GFP; format: cell-based, human; conditions: 2 h recovery, SM-19712 10 μM
In short: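 HEK cells stably expressing HA-tagged B2R or B2R-V2RCT were transiently transfected with β-arrestin2-GFP. Surface receptors were labelled with anti-HA11 (1:100, 30 min, 37°C), then given BK 100 nM for 10 min and recovered in BK-free medium (B2R 1 h; B2R-V2RCT 2 h). SM-19712 10 μM or DMSO was preincubated 20–60 min and kept throughout. Cells were PFA-fixed for confocal imaging; plasma-membrane fraction of fluorescence and colocalization coefficient (0–1) were scored in >20 cells/experiment, n ≥ 3.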

[2] = biological target: T1, recombinant human (rh) ECE-1 (Homo sapiens, UniProt P42892); experiment: Peptide degradation by rhECE-1; format: biochemical; conditions: inhibitor 100 μM
T1 sequence (P42892 1-770): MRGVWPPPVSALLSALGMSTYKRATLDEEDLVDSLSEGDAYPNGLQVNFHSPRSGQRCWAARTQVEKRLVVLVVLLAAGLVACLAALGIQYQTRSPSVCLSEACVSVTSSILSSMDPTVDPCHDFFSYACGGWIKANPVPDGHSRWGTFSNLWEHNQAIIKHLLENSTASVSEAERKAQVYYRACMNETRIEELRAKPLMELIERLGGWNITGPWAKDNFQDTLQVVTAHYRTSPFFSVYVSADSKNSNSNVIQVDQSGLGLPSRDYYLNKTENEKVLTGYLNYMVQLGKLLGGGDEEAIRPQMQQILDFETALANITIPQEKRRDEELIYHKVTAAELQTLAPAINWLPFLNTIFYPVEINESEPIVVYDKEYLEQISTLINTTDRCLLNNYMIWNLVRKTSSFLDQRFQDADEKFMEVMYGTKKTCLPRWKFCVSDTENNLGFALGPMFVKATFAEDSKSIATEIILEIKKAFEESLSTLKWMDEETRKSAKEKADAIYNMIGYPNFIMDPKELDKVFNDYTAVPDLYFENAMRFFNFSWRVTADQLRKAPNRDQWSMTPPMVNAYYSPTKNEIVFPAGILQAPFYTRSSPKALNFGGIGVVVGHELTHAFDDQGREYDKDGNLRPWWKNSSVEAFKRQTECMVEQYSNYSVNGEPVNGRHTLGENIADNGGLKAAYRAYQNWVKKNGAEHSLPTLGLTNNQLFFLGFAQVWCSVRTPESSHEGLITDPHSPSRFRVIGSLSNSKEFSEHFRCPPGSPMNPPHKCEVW
In short: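 Where used, the ECE-1 inhibitor (100 μM) was preincubated with enzyme on ice for 30 min at matching pH before substrate was added. Products were resolved by reversed-phase HPLC and identified by MALDI TOF/TOF mass spectrometry.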

[3] = system: HEK-CLR-RAMP1+βARR2-GFP cells; experiment: Trafficking and colocalization of β-arrestin2-GFP and CLR/RAMP1; format: cell-based, human; conditions: recovery up to 4 h in CGRP-free medium
In short: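 HEK-CLR-RAMP1 cells transiently transfected with β-arrestin2-GFP had surface CLR (HA11) and RAMP1 (Myc) labelled. Cells were given CGRP (2 min to 1 h), washed, and recovered in CGRP-free medium for 1–4 h. SM-19712 10 μM, bafilomycin A1 0.15 or 1 μM, or DMSO was preincubated 20–60 min and kept throughout. After PFA fixation and confocal imaging, β-arrestin2/CLR endosomal colocalization coefficient was measured at 4 h recovery.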

HEK-CLR-RAMP1 cells [4] = experiment: CGRP-induced Ca2+ signaling, desensitization and resensitization; format: cell-based, human; conditions: SM-19712 10 μM
In short: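 HEK-CLR-RAMP1 cells were loaded with Fura-2AM; [Ca2+]i read at 37°C. Single challenge used CGRP 30 nM. For desensitization/resensitization: CGRP 100 nM or vehicle (1 h, 37°C), wash, 0–6 h recovery, CGRP 30 nM rechallenge. Variants: SM-19712 10 μM (20–60 min preincubation, kept throughout); ECE-1 or non-targeting siRNA pools, 72 h; transient ECE-1a-d-GFP. Response given as % of vehicle-treated cells, n ≥ 3.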

HEK-AT1AR cells = experiment: Resensitization of ATII-induced Ca2+ signaling; format: cell-based, human; conditions: SM-19712 10 μM, 20 min and 2 h recovery
In short: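 HEK-AT1AR cells were exposed to ATII (100 nM) or vehicle for 1 h at 37°C, washed, and allowed to recover in agonist-free medium at 37°C. They were then rechallenged with ATII (100 nM) while [Ca2+]i was measured. The [Ca2+]i change is expressed as % of the vehicle-pretreated response. Inhibitor (10 μM) or DMSO was preincubated 20–60 min and kept in buffers throughout. Mean ± SE, n ≥ 3.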

Effect on rhECE-1 degradation of CGRP ([2]; preincubated with ECE-1 on ice 30 min, pH 5.5): abolished
Effect on rhECE-1 degradation of BK ([2]; rhECE-1 83 nM, pH 5.5 and 7.4): prevented this degradation
Compound: Cc1nn(-c2ccccc2)c(NC(=O)NS(=O)(=O)c2ccc(Cl)cc2)c1C#N.[Na] [SM-19712]
Effect on degradation of internalized 125I-His8-CGRP (HEK-CLR-RAMP1 cells [1]): prevented degradation
Effect on resensitization of responses to ATII (A549 cells): did not affect resensitization
Effect on response to a single challenge with CGRP ([Ca2+]i) (SK-N-MC cells; CGRP 100 nM): did not affect magnitude or duration
Effect on desensitization of CGRP-induced Ca2+ signaling (SK-N-MC cells): did not affect desensitization
Inhibition of resensitization of CGRP-induced Ca2+ signaling (SK-N-MC cells; 4 h recovery): 33%
Change of colocalization coefficient of B2R-V2RCT with β-arrestin2 (HEK-B2R-V2RCT cells): twofold increase
Effect on localization of B2R-V2RCT during recovery (HEK-B2R-V2RCT cells; BK 100 nM 10 min): causing it retention in endosomes with β-arrestin2
Reduction of recycling of B2R-V2RCT (HEK-B2R-V2RCT cells; BK 100 nM 10 min): ~50% and > 50%
Effect on localization of CLR (RAMP1) and β-arrestin2 during recovery [3]: caused their retention in endosomes
Effect on response to a single challenge with CGRP ([Ca2+]i) (HEK-CLR-RAMP1 cells [4]; CGRP 30 nM): did not affect magnitude or duration
Effect on desensitization of CGRP-induced Ca2+ signaling (HEK-CLR-RAMP1 cells [4]): did not affect desensitization
Effect on resensitization of CGRP-induced Ca2+ signaling (HEK-CLR-RAMP1 cells [4]; 0–6 h recovery): strongly inhibited resensitization at all times
Effect on resensitization of ATII-induced Ca2+ signaling (HEK-AT1AR cells): did not affect resensitization at either time
